Reference: ChEMBL document CHEMBL2346524, “Protein kinase inhibitor design by targeting the Asp-Phe-Gly (DFG) motif: the role of the DFG motif in the design of epidermal growth factor receptor inhibitors” (J Med Chem, 2013)

Key:
[1] = molecular target: T1, Epidermal growth factor receptor (Homo sapiens, UniProt P00533); experiment: Inhibition of human wild type GST-tagged EGFR kinase domain expressed in Sf9 cells by luminescence assay; type: cell-based
[2] = molecular target: Epidermal growth factor receptor (Homo sapiens, UniProt P00533, L858R); experiment: Inhibition of human GST-tagged EGFR L834R mutant expressed in Sf9 cells by luminescence assay; type: cell-based
[3] = molecular target: T1, Epidermal growth factor receptor; experiment: Ratio of gefitinib IC50 to compound IC50 for human wild type GST-tagged EGFR kinase domain
[4] = molecular target: T1, Epidermal growth factor receptor; experiment: Inhibition of wild type EGFR (unknown origin) at 1 uM relative to control
Outline: (§1)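 Single-concentration profiling at 1 μM across a 317-kinase panel that includes wild-type and mutant EGFR and HER2. Activity of each kinase is given as percent inhibition relative to control.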

[5] = test system: Epidermal growth factor receptor (Homo sapiens), P04626+P00533+Q15303+P21860 [UNDEFINED MUTATION]; experiment: Inhibition of EGFR T766M mutant (unknown origin) at 1 uM relative to control; type: protein assay; outline: as §1
[6] = molecular target: Epidermal growth factor receptor (Homo sapiens) (UniProt P04626+P00533+Q15303+P21860); experiment: Inhibition of EGFR L837Q mutant (unknown origin) at 1 uM relative to control; type: protein assay; outline: as §1
[7] = test system: Epidermal growth factor receptor (Homo sapiens), P00533 [L858R]; experiment: Ratio of gefitinib IC50 to compound IC50 for human GST-tagged EGFR L834R mutant
[8] = molecular target: Cyclin-dependent kinase 2 (Homo sapiens) (UniProt P24941); experiment: Inhibition of CDK2 (unknown origin) at 1 uM relative to control; outline: as §1
[9] = test system: Epidermal growth factor receptor (Homo sapiens), P00533 [L834R]; experiment: Inhibition of EGFR L834R mutant (unknown origin) at 1 uM relative to control; type: protein assay; outline: as §1
[10] = test system: Epidermal growth factor receptor (Homo sapiens), P04626+P00533+Q15303+P21860 [UNDEFINED MUTATION]; experiment: Inhibition of EGFR T766M/L834R mutant (unknown origin) at 1 uM relative to control; type: protein assay; outline: as §1
[11] = organism: Homo sapiens; experiment: Toxicity in human assessed as occurrence of diarrhea; type: organism-based; conditions: in vivo
[12] = organism: Homo sapiens; experiment: Toxicity in human assessed as occurrence of rash; type: organism-based; conditions: in vivo

Row | IC50 [1] [µM] | IC50 [2] [µM] | SMILES | other results
1 | > 10 | > 10 | CC[C@@H](Nc1ncnc2oc(-c3ccccc3)c(-c3ccccc3)c12)c1ccccc1 | 
2 | 0.203 | 0.022 | Nc1cccc(-c2c(-c3ccccc3)oc3ncnc(N[C@H](CO)c4ccccc4)c23)c1 | 
3 | 0.82 | 0.049 | O=[N+]([O-])c1cccc(-c2c(-c3ccccc3)oc3ncnc(N[C@H](CO)c4ccccc4)c23)c1 | 
4 | 0.029 | 0.034 | CN(C)CCCC(=O)Nc1cccc(-c2c(-c3ccccc3)oc3ncnc(N[C@H](CO)c4ccccc4)c23)c1 | 
5 | > 25 | > 25 | CC(C)CCCC(=O)Nc1cccc(-c2c(-c3ccccc3)oc3ncnc(N[C@H](CO)c4ccccc4)c23)c1 | 
6 | 2.99 | 0.339 | C[C@@H](Nc1ncnc2oc(-c3ccccc3)c(-c3ccccc3)c12)c1ccccc1 | 
7 | 0.034 | 0.004 | CN(C)CCCCC(=O)Nc1cccc(-c2c(-c3ccccc3)oc3ncnc(N[C@H](CO)c4ccccc4)c23)c1 | 
8 | 7.89 | 1.45 | COC(=O)[C@@H](Nc1ncnc2oc(-c3ccccc3)c(-c3ccccc3)c12)c1ccccc1 | 
9 | 0.008 | 0.002 | CN(C)CCC(=O)Nc1cccc(-c2c(-c3ccccc3)oc3ncnc(N[C@H](CO)c4ccccc4)c23)c1 | Ratio IC50 [3]: 4; inhibition [4]: 99%; inhibition [5]: 50%; inhibition [6]: 106%; Ratio IC50 [7]: 7; inhibition [8]: -4%; inhibition [9]: 100%; inhibition [10]: 80%
10 | 4.33 | 0.486 | CN(C)CCCCCC(=O)Nc1cccc(-c2c(-c3ccccc3)oc3ncnc(N[C@H](CO)c4ccccc4)c23)c1 | 
11 |  |  | CN(C)C/C=C/C(=O)Nc1cc2c(Nc3ccc(F)c(Cl)c3)ncnc2cc1O[C@@H]1CCOC1 | Activity [11]: 95%; Activity [12]: 62%
12 | 0.179 | 0.023 | CC(=O)Nc1ccc(-c2c(-c3ccccc3)oc3ncnc(N[C@H](CO)c4ccccc4)c23)cc1 | 
13 | 0.589 | 0.168 | OC[C@@H](Nc1ncnc2oc(-c3ccccc3)c(Cl)c12)c1ccccc1 | 
14 | 0.434 | 0.073 | OC[C@@H](Nc1ncnc2oc(-c3ccccc3)c(-c3ccco3)c12)c1ccccc1 | 
15 | 0.352 | 0.044 | OC[C@@H](Nc1ncnc2oc(-c3ccccc3)c(-c3ccoc3)c12)c1ccccc1 | 
16 | 0.048 | 0.004 | CN(C)CC(=O)Nc1cccc(-c2c(-c3ccccc3)oc3ncnc(N[C@H](CO)c4ccccc4)c23)c1 | 
17 | 0.218 | 0.029 | CC(=O)Nc1cccc(-c2c(-c3ccccc3)oc3ncnc(N[C@H](CO)c4ccccc4)c23)c1 | 
18 | 0.393 | 0.052 | OC[C@@H](Nc1ncnc2oc(-c3ccccc3)c(-c3ccccc3)c12)c1ccccc1 | 
